Experimental data published in paper PMC8240349 (Journal of Traditional and Complementary Medicine, 2021).
Read-outs that look alike come from different tables or passages of the source. Marks after values point to notes of the source that are not given here.

Experiments:
[1] = type: in vivo, human; settings: for t1/2z / tmax / λ / AUC0-t / AUC0-∞ / CL/F / Cmax / MRT / Vz/F: median (range)
Outline: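 Healthy Thai adults took oral 1,000 mg AL extract capsules with 200 ml water, either once (group 1) or daily for 21 days (group 2), with 20 active recipients per group. Plasma atractylodin was measured by reversed-phase C18 HPLC (UV 340 nm, acetonitrile:water 70:30, 25 °C; LOQ 2.5 ng/ml). Cmax was read from observed data. t1/2z came from log-linear regression of at least the last three points. MRT was AUMC0-∞/AUC0-∞.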

CCA = settings: bioassay-guided activity; cited from earlier work
[2] = cited from earlier work
[3] = rats, cited from earlier work
[4] = group 1, single 1,000 mg AL, all
[5] = group 1, single 1,000 mg AL, female
[6] = group 1, single 1,000 mg AL, male
[7] = group 2, daily 1,000 mg AL, day 1, all
[8] = group 2, daily 1,000 mg AL, day 1, female
[9] = group 2, daily 1,000 mg AL, day 1, male
[10] = group 2, daily 1,000 mg AL, day 21, all
[11] = group 2, daily 1,000 mg AL, day 21, female
[12] = group 2, daily 1,000 mg AL, day 21, male
[13] = intravenous 2 mg/kg body weight atractylodin
[14] = oral 30 g/kg body weight A. rhizoma
[15] = oral 40 g/kg body weight crude A. rhizoma
[16] = oral 40 g/kg body weight processed A. rhizoma

C/C=C/C#CC#C/C=C/c1ccco1 [atractylodin]
t1/2z [1, 4]: 1.13 (0.78–1.48) h | tmax [1, 4]: 1 (0.75–1.5) h | λ [1, 4]: 0.62 (0.47–0.89) /h | AUC0-t [1, 5]: 122.67 (72.47–192.85) ng.h/ml | AUC0-∞ [1, 5]: 128.13 (75.13–199.88) ng.h/ml | CL/F [1, 5]: 6.87 (4.48–13.70) l/kg/h | Cmax [1, 5]: 58.65 (42.50–96.80) ng/ml | MRT [1, 5]: 2.21 (1.70–3.74) h | Vz/F [1, 5]: 12.11 (6.62–20.17) l/kg | t1/2z [1, 5]: 1.18 (0.72–2.19) h | tmax [1, 5]: 1.0 (0.75–1.0) h | λ [1, 5]: 0.71 (0.37–0.92) /h | AUC0-t [1, 6]: 142.14 (83.48–199.75) ng.h/ml | AUC0-∞ [1, 6]: 146.88 (86.09–226.53) ng.h/ml | CL/F [1, 6]: 6.29 (2.80–8.92) l/kg/h | Cmax [1, 6]: 59.20 (41.80.50–99.30) ng/ml | MRT [1, 6]: 2.42 (1.71–2.94) h | Vz/F [1, 6]: 11.49 (8.35–56.42) ^a l/kg | t1/2z [1, 6]: 1.23 (0.13–2.77) h | tmax [1, 6]: 1.0 (0.75–2.0) h | λ [1, 6]: 0.85 (0.29–1.10) /h | participants with atractylodin detected at 0.25 h ([1]; group 1, single 1,000 mg AL, 10 participants): 50% | AUC0-t [1, 7]: 93.06 (12.13–276.28) ng.h/ml | AUC0-∞ [1, 7]: 112.2 (20.11–306.76) ng.h/ml | CL/F [1, 7]: 7.33 (2.87–33.43) l/kg/h | Cmax [1, 7]: 47.10 (7.10–129.90) ng/ml | MRT [1, 7]: 2.60 (1.58–5.17) h | Vz/F [1, 7]: 12.75 (4.44–61.56) l/kg | t1/2z [1, 7]: 1.16 (0.63–3.75) h | tmax [1, 7]: 1.0 (0.5–2.0) h | λ [1, 7]: 0.60 (0.19–1.11) /h | AUC0-t [1, 8]: 99.67 (42.88–276.28) ng.h/ml | AUC0-∞ [1, 8]: 139.56 (70.21–248.22) ng.h/ml | CL/F [1, 8]: 6.43 (2.87–15.00) l/kg/h | Cmax [1, 8]: 54.35 (16.10–129.90) ng/ml | MRT [1, 8]: 2.66 (1.70–3.99) h | Vz/F [1, 8]: 11.97 (4.44–37.88) l/kg | t1/2z [1, 8]: 1.36 (0.85–1.75) h | λ [1, 8]: 0.52 (0.40–0.82) /h | AUC0-t [1, 9]: 82.88 (12.13–181.08) ng.h/ml | AUC0-∞ [1, 9]: 92.40 (20.11–210.23) ng.h/ml | CL/F [1, 9]: 8.38 (3.77–33.43) l/kg/h | Cmax [1, 9]: 41.90 (7.10–67.20) ng/ml | MRT [1, 9]: 2.47 (1.58–5.17) h | Vz/F [1, 9]: 13.96 (6.73–61.56) l/kg | t1/2z [1, 9]: 1.09 (0.63–3.75) h | tmax [1, 9]: 1.0 (1.0–2.0) h | λ [1, 9]: 0.64 (0.19–1.11) /h | participants with atractylodin detected at 0.5 h ([1]; group 2, daily 1,000 mg AL, day 1, 17 participants): 85% | AUC0-t [1, 10]: 106.67 (40.42–259.81) ng.h/ml | AUC0-∞ [1, 10]: 117.75 (48.73-269-21) ng.h/ml | CL/F [1, 10]: 6.80 (2.95–14.82) l/kg/h | Cmax [1, 10]: 46.95 (20.10–152.70) ng/ml | MRT [1, 10]: 2.64 (1.58–4.54) h | Vz/F [1, 10]: 12.85 (3.58–31.55) l/kg | t1/2z [1, 10]: 1.14 (0.80–2.17) h | tmax [1, 10]: 1.0 (0.5–2.0) h | λ [1, 10]: 0.61 (0.32–0.87) /h | AUC0-t [1, 11]: 118.05 (42.97–212.09) ng.h/ml | AUC0-∞ [1, 11]: 145.54 (67.49–232.33) ng.h/ml | CL/F [1, 11]: 5.93 (3.79–11.38) l/kg/h | Cmax [1, 11]: 52.55 (20.10–152.70) ng/ml | MRT [1, 11]: 2.61 (1.58–4.54) h | Vz/F [1, 11]: 12.12 (5.11–31.55) l/kg | t1/2z [1, 11]: 1.28 (0.80–2.17) h | tmax [1, 11]: 1.0 (0.5–2.0) h | λ [1, 11]: 0.54 (0.32–0.87) /h | AUC0-t [1, 12]: 75.38 (40.42–259.81) ng.h/ml | AUC0-∞ [1, 12]: 91.67 (48.73-269-21) ng.h/ml | CL/F [1, 12]: 7.90 (2.95–14.82) l/kg/h | Cmax [1, 12]: 44.0 (22.0–107.0) ng/ml | MRT [1, 12]: 2.64 (1.95–3.08) h | Vz/F [1, 12]: 13.79 (3.58–22.13) l/kg | t1/2z [1, 12]: 1.08 (0.84–1.65) h | tmax [1, 12]: 1.0 (1.0–2.0) h | λ [1, 12]: 0.64 (0.42–0.82) /h | participants with atractylodin detected at 0.5 h ([1]; group 2, daily 1,000 mg AL, day 21, 19 participants): 95% | plasma atractylodin level at 4 h ([1]; group 2, daily 1,000 mg AL, range): 2.5 to 18.2 ng/mL | accumulation after multiple oral dosing ([1]; human plasma, multiple oral dosing for 21 days): no accumulation | time by which atractylodin was cleared in plasma ([1]; most participants): ≤ 4 h | IC50, anti-CCA activity (CCA): 20 to 25 mg/L | water solubility [2]: low water solubility | central volume of distribution (Vc) [3, 13]: 31.7 L/kg | t1/2 [3, 13]: 3.3 h | total clearance (CL) [3, 13]: 6.59 L/h/kg | mean maximum plasma concentration (Cmax) [3, 14]: 1,930 ng/ml | terminal elimination half-life (t1/2) [3, 14]: 8 h | time to Cmax (tmax) [3, 14]: 2.25 h | CL/F [3, 15]: 6.67 L/h/kg | mean Cmax [3, 15]: 625 ng/mL | mean residence time (MRT) [3, 15]: 4.8 h | t1/2z [3, 15]: 2.38 h | time of Cmax [3, 15]: 2.2 h | CL/F [3, 16]: 2.56 L/h/kg | MRT [3, 16]: 7.06 h | mean Cmax [3, 16]: 2,299 ng/ml | t1/2z [3, 16]: 5.13 h | tmax [3, 16]: 0.33 h
